The source made the active and inactive calls. No cut-off for these calls is given here.

The nature of series [1]: Cell cycle arrest in human 293T cells assessed as accumulation at sub-G1 phase at 4 uM after 24 hrs using propidium iodide staining by FACS. Format: functional, cell-based. The note with it: HEK-293T. Put shortly:
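293T cells exposed to 4 µM agents for 24 h, harvested by trypsinization and fixed in 50% cold ethanol at −20 °C. Washed in PBS, then RNase A (100 µg/mL) for 20 min at 37 °C. DNA content of 10,000 events read by flow cytometry. Result is % of cells in the sub-G1 peak.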

Series [2] concerns A-375. Put plainly: Cytotoxicity against human A375 cells assessed as survival at 4 uM after 24 hrs by MTT assay. The series is classed as functional. The note with it: A-375, 24 h, read-out: Survival. Put shortly:
(§1)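 Cells seeded at 2500 cells/well, incubated overnight, then exposed to agents at 4 µM for 24 h. Medium replaced with MTT dye, 2 h at 37 °C. Formazan dissolved in DMSO, absorbance read at 540 nm. Survival expressed as % of untreated control.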
Background: Tetrazolium dyes change colour on reduction, which living cells bring about.

Series [3] in a line: Cytotoxicity against human 293T cells assessed as survival at 4 uM after 24 hrs by MTT assay. The series is classed as cell-based, HEK-293T. The note with it: read-out: Survival. Put shortly:
as §1

For series [4], the system named is MCF7. Put plainly: Cytotoxicity against human MCF7 cells assessed as survival at 4 uM after 24 hrs by MTT assay. The series is classed as functional. The note with it: MCF7, 24 h, read-out: Survival. In outline:
as §1

Series [5] concerns NCI-H1355. The series is described as follows: Cytotoxicity against human NCI-H1355 cells assessed as survival at 4 uM after 24 hrs by MTT assay. Format: functional. The note with it: NCI-H1355, 24 h, read-out: Survival. In outline: as §1
Series [6] relates to A2058. Put plainly: Cytotoxicity against human A2058 cells assessed as survival at 4 uM after 24 hrs by MTT assay. The note with it: A2058, 24 h, read-out: Survival. The series is classed as functional. Put shortly: as §1
In series [7] the test system is HEK-293T. The series is described as follows: Induction of apoptosis in human 293T cells assessed as degradation of caspase 3 at 4 uM after 24 hrs by Western blot analysis. Format: functional, cell-based. Put shortly: (§2)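 293T cells were exposed for 24 h to graded concentrations (0, 1, 2 and 4 µM shown) or to 4 µM agent. Cell lysates were immunoblotted for caspase-3 (CPP32) and p53, with actin as the loading control. Primary antibody ran 2 h at room temperature or overnight at 4 °C, then HRP secondary 1 h at room temperature, with chemiluminescent detection.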
On the technique in general: A western blot detects proteins with antibodies after separation by electrophoresis.

For series [8], the system named is HEK-293T. Put plainly: Induction of apoptosis in human 293T cells assessed as decrease in p53 protein expression at 4 uM after 24 hrs by Western blot analysis. The series is classed as functional, cell-based. In outline: as §2
In series [9] the test system is HEK-293T. The series is described as follows: Induction of apoptosis in human 293T cells assessed as change in morphology at 4 uM after 24 hrs. The series is classed as functional, cell-based. In outline: (§3)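 293T cells (5×10⁵/well) were grown for one day, then treated for 24 h with 4 µM agent or graded concentrations. Morphology was photographed by phase-contrast microscopy at 200×.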

The test system of series [10] is HEK-293T. The series is described as follows: Induction of apoptosis in human 293T cells at 4 uM after 24 hrs using annexin V-FITC staining by FACS. Format: functional. Put shortly: (§4)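 293T cells were treated for 24 h with 4 µM agent or graded concentrations, then harvested by trypsinization and centrifugation. Annexin V-FITC was added to 10⁶ cells per sample, with simultaneous PI staining. About 10,000 cells per group were analysed by flow cytometry, with annexin V⁺/PI⁻ scored as early apoptotic.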
On the technique in general: In flow cytometry, cells or beads pass a laser one at a time.

In series [11] the test system is BT-549. Put plainly: Cytotoxicity against human BT549 cells after 24 hrs by MTT assay. Format: functional. The note with it: BT-549, 24 h.
The subject of series [12] is HEK-293T. Put plainly: Induction of apoptosis in human 293T cells assessed as change in morphology after 24 hrs. The series is classed as functional, cell-based. Put shortly:
as §3

Series [13] has as its system OVCAR-3. Put plainly: Cytotoxicity against human OVCAR-3 cells after 24 hrs by MTT assay. Format: functional. The note with it: OVCAR-3, 24 h.
Series [14] relates to HEK-293T. Put plainly: Induction of apoptosis in human 293T cells assessed as early apoptotic cells at 2 uM after 24 hrs using annexin V-FITC/propidium iodide staining by FACS. Format: functional. In outline:
as §4

The test system of series [15] is CAKI-1. Put plainly: Cytotoxicity against human Caki1 cells after 24 hrs by MTT assay. The series is classed as functional. The note with it: CAKI-1, 24 h.
The test system of series [16] is HEK-293T. The series is described as follows: Induction of apoptosis in human 293T cells assessed as necrotic cells at 1 uM after 24 hrs using annexin V-FITC/propidium iodide staining by FACS. The series is classed as functional. Put shortly: as §4
In series [17] the test system is MCF7. The series is described as follows: Cytotoxicity against human MCF7 cells after 24 hrs by MTT assay. The series is classed as functional. The note with it: MCF7, 24 h.
Series [18] deals with HEK-293T. Put plainly: Induction of apoptosis in human 293T cells assessed as decrease in p53 protein expression at 1 uM after 24 hrs by Western blot analysis. Format: functional, cell-based. Put shortly: as §2
Series [19] concerns SK-MEL-2. The series is described as follows: Cytotoxicity against human SK-MEL-2 cells after 24 hrs by MTT assay. Format: functional. The note with it: SK-MEL-2, 24 h.
Series [20] has as its system CCRF-CEM. The series is described as follows: Cytotoxicity against human CCRF-CEM cells after 24 hrs by MTT assay. Format: functional.
Series [21] concerns RXF 393. Put plainly: Cytotoxicity against human RXF393 cells after 24 hrs by MTT assay. The series is classed as functional. The note with it: RXF 393, 24 h.
Series [22] relates to OVCAR-8. The series is described as follows: Cytotoxicity against human OVCAR8 cells after 24 hrs by MTT assay. The series is classed as functional. The note with it: OVCAR-8, 24 h.
The subject of series [23] is HEK-293T. Put plainly: Induction of apoptosis in human 293T cells assessed as DNA repair deficiency at > 2 uM. Format: functional, cell-based. In outline: as §2
Series [24] relates to SW-620. The series is described as follows: Cytotoxicity against human SW620 cells after 24 hrs by MTT assay. The series is classed as functional. The note with it: SW-620, 24 h.
Series [25] relates to HEK-293T. The series is described as follows: Induction of apoptosis in human 293T cells assessed as necrotic cells at 2 uM after 24 hrs using annexin V-FITC/propidium iodide staining by FACS. Format: functional. In outline: as §4
In series [26] the test system is T47D. The series is described as follows: Cytotoxicity against human T47D cells after 24 hrs by MTT assay. The series is classed as functional.
The test system of series [27] is HEK-293T. The series is described as follows: Induction of apoptosis in human 293T cells assessed as early apoptotic cells at 1 uM after 24 hrs using annexin V-FITC/propidium iodide staining by FACS. Format: functional. Put shortly: as §4
Series [28] deals with IGROV-1. Put plainly: Cytotoxicity against human IGROV1 cells after 24 hrs by MTT assay. The note with it: IGROV-1, 24 h. Format: functional.
Series [29] has as its system HEK-293T. Put plainly: Induction of apoptosis in human 293T cells assessed as degradation of caspase 3 after 24 hrs by Western blot analysis. The series is classed as functional, cell-based. In outline:
as §2

In series [30] the test system is HEK-293T. Put plainly: Induction of apoptosis in human 293T cells assessed as early apoptotic cells at 4 uM after 24 hrs using annexin V-FITC/propidium iodide staining by flow cytometry. Format: functional. Put shortly: as §4
In series [31] the test system is MOLT-4. The series is described as follows: Cytotoxicity against human MOLT4 cells after 24 hrs by MTT assay. Format: functional. The note with it: MOLT-4, 24 h.
Series [32] concerns MDA-MB-435. The series is described as follows: Cytotoxicity against human MDA-MB-435 cells after 24 hrs by MTT assay. Format: functional. The note with it: MDA-MB-435, 24 h.
The subject of series [33] is RPMI-8226. The series is described as follows: Cytotoxicity against human RPMI8226 cells after 24 hrs by MTT assay. Format: functional. The note with it: RPMI-8226, 24 h.
Series [34] has as its system HEK-293T. Put plainly: Induction of apoptosis in human 293T cells assessed as necrotic cells at 4 uM after 24 hrs using annexin V-FITC/propidium iodide staining by flow cytometry. The series is classed as functional. In outline: as §4

With `COc1cc2c(cc1OCC#Cc1ccccc1C#Cc1ccccc1)N=C[C@@H]1CCCN1C2=O`, in series [1], the Activity is 6.3%. Also, the viability at 4 µM was determined as 13.1% in [2], 48.9% in series [4], 70.9% in series [5] and 46.1% in [6]. Besides, in series [3], the viability at 24 h, 4 µM was found to be 48.9%.
As for `COc1cc2c(cc1OCCCCCCNC(=O)c1cc3ccccc3[nH]1)N=C[C@@H]1CCCN1C2=O`, the outcome in series [7], in series [8] and in series [9] was Active. Besides, in [10], the Activity came to 19.4%.
Consider `COc1cc2c(cc1OC/C=C/COCC#Cc1ccccc1C#Cc1ccccc1)N=C[C@@H]1CCCN1C2=O`, for which the Activity in [1] was determined as 13.9%. Moreover, the viability at 4 µM in [2] was 42.9%; in [4], 70.4%; in series [5], 67.4%; in series [6], 43%. Also, in series [3], the viability at 24 h, 4 µM was 48.4%.
With `COc1cc2c(cc1OCCCCC#Cc1ccccc1C#Cc1ccccc1)N=C[C@@H]1CCCN1C2=O`, in [1], the Activity turned out to be 13.2%. The viability at 4 µM in series [2] turned out to be 28.3%; in series [4], 85.2%; in series [5], 75.2%; in [6], 49.5%. Besides, the viability at 24 h, 4 µM in series [3] came to 19.2%.
Consider `COc1cc2c(cc1OCC=CCOCCC#Cc1ccccc1C#Cc1ccccc1)N=C[C@@H]1CCCN1C2=O`, for which the Activity in series [1] came out at 13.3%. Moreover, the viability at 4 µM in [2] turned out to be 85.7%; in series [4] it was 83.8%; in series [5], 71%; in series [6] it was 84.5%. Besides, the viability at 24 h, 4 µM in series [3] came to 60.7%.
Regarding `COc1cc2c(cc1O)N=C[C@@H]1CCCN1C2=O`, in [1], the Activity turned out to be 10%. Besides, the viability at 4 µM in series [2] was 50.2%; in series [4], 72.3%; in series [5], 73.9%; in series [6], 63.4%. Besides, the viability at 24 h, 4 µM in series [3] was 68.9%.
Regarding `COc1cc2c(cc1OC/C=C\COCC#Cc1ccccc1C#Cc1ccccc1)N=C[C@@H]1CCCN1C2=O`, the Activity in [1] came out at 15.6%. Moreover, the viability at 4 µM in series [2] was determined as 33.9%; in series [4], 44%; in series [5], 44%; in series [6], 39.1%. The viability at 24 h, 4 µM in [3] amounted to 44%.
As for `COc1cc2c(cc1OC/C=C/COCCC#Cc1ccccc1C#Cc1ccccc1)N=C[C@@H]1CCCN1C2=O`, in series [1], the Activity worked out at 13.6%. Further, the viability at 4 µM in series [2] came out at 33.4%; in [4], 59.2%; in [5] it was 85.2%; in series [6], 46.2%. Moreover, the viability at 24 h, 4 µM in [3] was 35.2%.
Broadly, the GI50 is the concentration giving 50% growth inhibition. A higher GI50 goes with lower sensitivity of the cells. For `COc1cc2c(cc1OCCCC#Cc1ccccc1C#Cc1ccccc1)N=C[C@@H]1CCCN1C2=O`, the GI50 in series [11] worked out at 641 nM; in [13] it was 520 nM; in series [15] it was 485 nM; in series [17], 305 nM; in [19] it was 924 nM; in series [20], 422 nM. In addition, the GI50 in series [21] was determined as 686 nM; in series [22], 394 nM; in series [24], 478 nM; in [26] it was 779 nM; in series [28], 549 nM; in [31], 648 nM. The GI50 in series [32] is 468 nM; in [33], 285 nM. Also, the Activity entry in [12] is “Dose-dependent effect”; in series [14], 2.2%; in series [1], 14.5%; in series [16] it was 13.7%; in series [25] it was 14.5%; in series [27] it was 2.1%. Further, the Activity in series [10] is 25.4%; in series [29], “Dose-dependent effect”; in series [30], 1.5%; in series [34], 17.4%. Besides, the outcome in series [7], in series [8] and in series [23] was Active. For the same compound, the outcome in [18] was inactive. Moreover, the viability at 4 µM was found to be 22.3% in series [2], 49.7% in [4], 87.7% in series [5] and 47.2% in [6]. Also, the viability at 24 h, 4 µM in series [3] was 28.7%.

For the origin of these results see ChEMBL document CHEMBL1143366, “Synthesis and antitumor activity of novel enediyne-linked pyrrolo[2,1-c][1,4]benzodiazepine hybrids” (Bioorg Med Chem, 2009).
